Rtt109 Vps75 – C. albicans Rtt109 histone acetyltransferase inhibition; purified Rtt109/Vps75, ThioGlo CoA-SH fluorescence, 4 h; AID 540336; inhibition, % at 34.9 µM; actives 0.16% (n = 330,000);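 active = inhibition of at least 50% in every replicate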
Target sequence (Q5AAJ8 whole entry, looked up): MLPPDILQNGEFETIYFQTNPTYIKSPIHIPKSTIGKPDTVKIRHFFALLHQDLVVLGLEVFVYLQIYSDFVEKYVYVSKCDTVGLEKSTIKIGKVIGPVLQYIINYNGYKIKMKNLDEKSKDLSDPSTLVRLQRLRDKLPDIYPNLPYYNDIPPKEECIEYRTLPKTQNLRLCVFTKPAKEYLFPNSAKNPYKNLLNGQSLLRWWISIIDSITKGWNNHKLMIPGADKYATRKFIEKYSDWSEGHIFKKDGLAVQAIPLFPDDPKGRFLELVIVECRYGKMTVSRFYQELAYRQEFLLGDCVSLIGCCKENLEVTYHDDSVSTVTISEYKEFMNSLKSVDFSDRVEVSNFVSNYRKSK
S100A4 inh HTS – blocks human S100A4 binding to myosin IIA peptide; actives 0.14% (n = 360,000); inhibition, % at 10.7 µM; S100A4/TAMRA-MyoIIA peptide fluorescence polarization;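 active = mean inhibition of at least 70% across replicates, with every replicate also reaching that level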
Target sequence (P26447 whole entry, looked up): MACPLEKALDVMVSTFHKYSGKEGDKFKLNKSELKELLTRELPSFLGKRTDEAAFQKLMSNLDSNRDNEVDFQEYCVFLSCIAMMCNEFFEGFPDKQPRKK
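Material: S100A4 monomer protein | Medium: HEPES pH 7.2 with CaCl2, KCl, NaCl, DTT, Triton | Reagent: Labelled myosin peptide probe, 5 nM | Doses: One dose per compound | Times: 5 min incubation before reading | Benchmarks: Neutral control DMSO, positive control TFP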
Statin myotox sup – protects C2C12 myotubes from simvastatin toxicity. ATP luminescence, 48 h; scaled: DMSO 0, geranylgeraniol control 100. rescue of ATP level, % at 7.49 µM. actives 0.78% (n = 330,000);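 active = mean ATP rescue above about 67%, or every replicate alone reaching that limit, limit read from the data, passing the limit was not always enough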;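 also: myotubes were challenged with 10 µM simvastatin during compound exposure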
PGC1a acetyl inh – lowers PGC1a acetylation signal in U2OS cells | inhibition, % at 15.6 µM | AID 651687 | actives 0.17% (n = 350,000) | AlphaScreen anti-acetyl-lysine; with virally co-expressed GCN5 acetyltransferase;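 active = every replicate shows inhibition of at least 40%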;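 also: 0% = neutral control wells and 100% = positive control wells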
ERAP1 HTS inh – blocks human ERAP1 aminopeptidase activity | Q9NZ08 | recombinant ERAP1, Leu-AMC fluorescence, 60 min | inhibition, % at 10.7 µM | actives 0.15% (n = 340,000);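 active = mean replicate inhibition of at least 30%, or all replicates individually reaching that 30% level; inactive = mean below 30% and not every replicate reaching it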;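 also: 0% = neutral control wells and 100% = L-leucinethiol positive control wells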
* = called active by the depositor. A selection: hits, their analogues and other compounds. The true share with any hit is near 0.98%.

Screening CC(=O)OC(C[N+]1(C)CCCCCC1)c1ccccc1 (stereo not drawn) returned Rtt109 Vps75 -4, S100A4 inh HTS -5, Statin myotox sup 8, PGC1a acetyl inh 1 and ERAP1 HTS inh 17.
COc1ccc(S(=O)(=O)Nc2ccc3c(c2)C(=O)N([C@H](C)CO)C[C@@H](C)[C@@H](CN(C)C(=O)Nc2ccc(C(F)(F)F)cc2)O3)cc1 was read as S100A4 inh HTS 43, PGC1a acetyl inh 0 and ERAP1 HTS inh 2.
`O=S(=O)(c1ccc2[nH]c3c(c2c1)CCCC3)N1CCCCC1` gave Rtt109 Vps75 15, S100A4 inh HTS 20, Statin myotox sup -7 and ERAP1 HTS inh 0.
Screening COc1ccc(/C=N/NC(=S)SC)cc1OC returned Rtt109 Vps75 1, S100A4 inh HTS 1 and ERAP1 HTS inh -1.
COc1ccc(N2CCN(C(c3cc4cc(C)ccc4[nH]c3=O)c3nnnn3Cc3ccccc3)CC2)cc1 (stereo not drawn) was read as Rtt109 Vps75 2, Statin myotox sup 75* and PGC1a acetyl inh -1.
Screening C/C(=N\NC(=O)CC#N)c1cc2ccc(O)cc2oc1=O returned Rtt109 Vps75 inactive, S100A4 inh HTS -9, Statin myotox sup 7, PGC1a acetyl inh 8 and ERAP1 HTS inh 80*.
CN(c1ccc(C(=O)Nc2ccc3c(c2)OCO3)cc1)S(C)(=O)=O was read as Rtt109 Vps75 51*, S100A4 inh HTS 4, Statin myotox sup -35 and PGC1a acetyl inh 8.
Screening C[C@@H]1CN([C@@H](C)CO)C(=O)Cc2cc(NC(=O)Nc3cccc4ccccc34)ccc2O[C@@H]1CN(C)Cc1ccc(C(F)(F)F)cc1 returned Rtt109 Vps75 2, S100A4 inh HTS -4, Statin myotox sup 98*, PGC1a acetyl inh -10 and ERAP1 HTS inh -2.
C[C@@H]1CN([C@@H](C)CO)C(=O)c2cc(NS(=O)(=O)c3ccc(Cl)cc3)ccc2O[C@@H](C)CCCCO[C@H]1CN(C)C(=O)Nc1cccc2ccccc12 was read as S100A4 inh HTS -5, Statin myotox sup 53, PGC1a acetyl inh -20 and ERAP1 HTS inh -1.
For COCC#Cc1ccc([C@H]2[C@@H](CO)N3C(=O)CN(C(=O)Nc4ccc(F)cc4)C[C@@H]23)cc1 the results were S100A4 inh HTS 6, PGC1a acetyl inh -4 and ERAP1 HTS inh 0.
CSCC(=O)N1CCCC(CO)(Cc2ccccc2C)C1 (stereo not drawn) was read as Rtt109 Vps75 -10, S100A4 inh HTS 40, Statin myotox sup -18, PGC1a acetyl inh 109* and ERAP1 HTS inh 12.
For CCCNC(=O)C[C@H]1CC[C@@H]2[C@H](COc3ccc(NC(=O)Nc4ccccc4)cc3C(=O)N2C)O1 the results were Statin myotox sup -35 and PGC1a acetyl inh 6.
`Cc1ccc(CNC(=O)CCCCn2c(=O)[nH]c3ccsc3c2=O)cc1` gave Rtt109 Vps75 -2, S100A4 inh HTS -3, Statin myotox sup 18 and PGC1a acetyl inh -8.
For COc1ccc(CSc2nnc(Cc3sc(-c4ccccc4)nc3-c3ccccc3)o2)cc1 the results were Rtt109 Vps75 -3, Statin myotox sup 96* and PGC1a acetyl inh 4.
Screening COc1ccc(NC(=O)NCc2ccccn2)cc1 returned Rtt109 Vps75 -6, Statin myotox sup 110* and PGC1a acetyl inh -8.
`Cc1ccc(-c2nc3ncccc3o2)cc1NC(=O)c1ccc([N+](=O)[O-])o1` gave Rtt109 Vps75 17, Statin myotox sup 233* and PGC1a acetyl inh -14.
O=C(CCCCCn1c(=O)[nH]c2ccsc2c1=O)NCc1ccc(F)cc1 was read as Rtt109 Vps75 9, Statin myotox sup 120* and PGC1a acetyl inh 9.
Screening O=C(CN1C(=O)CCC1=O)NCC12CC3CC(CC(C3)C1)C2 returned Rtt109 Vps75 -28, Statin myotox sup 96* and PGC1a acetyl inh 8.
Screening C[C@H]1CCCCO[C@H](CN(C)C(=O)Nc2ccc3c(c2)OCO3)[C@@H](C)CN([C@@H](C)CO)C(=O)c2cc(NS(C)(=O)=O)ccc2O1 returned S100A4 inh HTS 11, PGC1a acetyl inh 4 and ERAP1 HTS inh -2.
For COc1ccc(C(=O)N2CCC(C(=O)NCc3ccccn3)CC2)cc1 the results were Rtt109 Vps75 -7, Statin myotox sup 114* and PGC1a acetyl inh -1.
Screening CCC(=O)Nc1ccc2c(c1)C(=O)N(C)C[C@@H](OC)[C@@H](C)CN(CCc1ccccc1)[C@@H](C)CO2 returned S100A4 inh HTS 7, Statin myotox sup 15, PGC1a acetyl inh 4 and ERAP1 HTS inh -2.
`Fc1ccc(C2CC(c3ccco3)=Nc3ccccc3S2)cc1` (stereo not drawn) gave Rtt109 Vps75 56*, S100A4 inh HTS -1 and ERAP1 HTS inh 0.
COc1ccc(NC(=O)N(C)C[C@@H]2Oc3c(NS(=O)(=O)c4ccccc4)cccc3C(=O)N([C@@H](C)CO)C[C@@H]2C)cc1 was read as Statin myotox sup -16.
COc1ccc(-n2cc(C(=O)O)c3ccccc3c2=O)cc1 was read as Rtt109 Vps75 -6, S100A4 inh HTS 6, Statin myotox sup 9, PGC1a acetyl inh 1 and ERAP1 HTS inh 5.
`CC(C)(C)[S@@](=O)N1Cc2cc(C(=O)NC3CCCCC3)nc(-c3cccc(Br)c3)c2[C@H]1CCO` gave S100A4 inh HTS -29, Statin myotox sup -26 and ERAP1 HTS inh 1.
Screening O=C1C(Cl)=C(N2CCOCC2)C(=O)N1c1ccccc1Cl returned Rtt109 Vps75 162*, S100A4 inh HTS 4, Statin myotox sup -12, PGC1a acetyl inh 14 and ERAP1 HTS inh 2.
Screening C[C@@H]1CN([C@H](C)CO)C(=O)c2cc(NS(=O)(=O)c3ccc(Cl)cc3)ccc2O[C@@H](C)CCCCO[C@H]1CN(C)Cc1ccc2c(c1)OCO2 returned S100A4 inh HTS 3, PGC1a acetyl inh -2 and ERAP1 HTS inh 1.
`Cc1cccc(NC2=C/C(=N/S(=O)(=O)c3cccs3)c3ccccc3C2=O)c1` gave Rtt109 Vps75 -1.
`Cc1ccc(CNC(=O)CNS(=O)(=O)c2cccc3nsnc23)cc1` gave Rtt109 Vps75 -7, Statin myotox sup 101* and PGC1a acetyl inh -1.
Screening CCCCn1c(N)c(N(CCOC)C(=O)C2CCCN(C(=O)c3ccc(Cl)cc3)C2)c(=O)[nH]c1=O (stereo not drawn) returned Rtt109 Vps75 -1, S100A4 inh HTS -5 and ERAP1 HTS inh 62*.
For CN(C)S(=O)(=O)c1ccc(S(=O)(=O)N(Cc2ccco2)Cc2ccccc2Cl)cc1 the results were Rtt109 Vps75 -7, Statin myotox sup -62 and PGC1a acetyl inh 9.
For C[C@@H]1CCCCO[C@H](CN(C)C(=O)Nc2cccc3ccccc23)[C@H](C)CN([C@@H](C)CO)C(=O)c2cc(NC(=O)Nc3ccc4c(c3)OCO4)ccc2O1 the results were S100A4 inh HTS -4, Statin myotox sup 122*, PGC1a acetyl inh -8 and ERAP1 HTS inh -3.
Screening CCOC(=O)Cn1c(=O)c2c(nc3n2CCN3Cc2ccccc2)n(C)c1=O returned Rtt109 Vps75 -6, Statin myotox sup 134* and PGC1a acetyl inh 4.
Screening N#CCCCSc1nnc(CSc2nc3ccccc3s2)n1-c1ccccc1 returned Rtt109 Vps75 0, Statin myotox sup 103* and PGC1a acetyl inh -3.
